The term IC50 denotes the midpoint of a concentration-inhibition curve.

Results on two molecules are retold here after ChEMBL document CHEMBL4321820, “Identification and Optimization of Mechanism-Based Fluoroallylamine Inhibitors of Lysyl Oxidase-like 2/3” (J Med Chem, 2019).

The source made the active and inactive calls. The rule behind the calls is not given here.

Data set [1] is described as follows: Prodrug conversion in BALB/c mouse plasma assessed as 1-[4-amino-2-fluoro-but-2-enyl]-3-[3-(dimethylsulfamoyl)phenyl]-2-methyl-indole-5-carboxylic acid hydrochloride formation at 20 mg/kg, po administered via gavage by HPLC-MS/MS analysis. The following applies: in vivo. The data set is classed as ADME, organism-based. A digest of the protocol:
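Male BALB/c mice dosed by oral gavage at 20 mg/kg (n=3); plasma prodrug and released free acid quantified by LC-MS/MS; each point the mean of 3 animals.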

Data set [2] has as its system Mus musculus. The data set can be described thus: Antifibrotic activity in CCl4-induced BALB/c mouse model of liver fibrosis assessed as reduction in liver fibrosis area at 5 to 15 mg/kg, po administered once daily at week 4 to 6 by alpha-SMA staining based microscopy. The data set is classed as functional, organism-based. The essentials:
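Female BALB/c mice given CCl4 i.p. (1 mL/kg of 25% CCl4 in olive oil) twice weekly for 6 weeks; sacrificed 48 h after last dose. Test articles oral, once daily: prophylactic weeks 1-6 or therapeutic weeks 4-6; imatinib control 50 mg/kg daily weeks 1-6. One formalin-fixed liver lobe stained for Picro Sirius Red and α-SMA; fibrotic area as % of total liver area; mean ± SEM, one-way ANOVA with Dunnett's test.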

Data set [3] deals with Mus musculus. The data set can be described thus: Antifibrotic activity in ip dosed bleomycin-induced C57BL/6 mouse model of lung fibrosis assessed as reduction in Ashcroft score administered on day 7 to 27 measured on day 28 by H and E staining based microscopy. In kind it is functional, organism-based. The essentials: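 Female C57BL/6 mice, 6-8 weeks old, under isoflurane received intranasal bleomycin sulphate 0.05 U/mouse in PBS; controls got PBS. Once-daily i.p. treatment days 7-27, n=12/group; imatinib 50 mg/kg i.p. as comparator. Sacrifice at day 28; lung fibrosis scored by Ashcroft score.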

The target in a further data set is T1, Lysyl oxidase homolog 1 (Homo sapiens, UniProt Q08397).
T1 sequence (Q08397 whole entry): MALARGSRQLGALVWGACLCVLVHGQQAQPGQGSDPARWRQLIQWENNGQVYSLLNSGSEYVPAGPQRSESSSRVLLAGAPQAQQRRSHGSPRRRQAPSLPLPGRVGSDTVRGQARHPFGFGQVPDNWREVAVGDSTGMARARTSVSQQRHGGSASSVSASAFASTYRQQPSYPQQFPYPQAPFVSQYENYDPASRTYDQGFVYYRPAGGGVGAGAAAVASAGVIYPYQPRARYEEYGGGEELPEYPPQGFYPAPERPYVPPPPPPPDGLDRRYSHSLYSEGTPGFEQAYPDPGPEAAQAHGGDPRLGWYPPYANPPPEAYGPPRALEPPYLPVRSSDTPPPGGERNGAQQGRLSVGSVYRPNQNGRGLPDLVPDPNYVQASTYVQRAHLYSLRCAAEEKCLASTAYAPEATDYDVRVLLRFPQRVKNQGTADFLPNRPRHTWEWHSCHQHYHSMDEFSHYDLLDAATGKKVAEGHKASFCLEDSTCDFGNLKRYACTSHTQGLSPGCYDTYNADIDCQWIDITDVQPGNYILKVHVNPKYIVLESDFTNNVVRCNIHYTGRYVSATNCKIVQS
Put plainly: Inhibition of recombinant human LOXL1 using putrescine as substrate preincubated with enzyme for 30 mins followed by substrate addition and measured every 2.5 mins for 30 mins by Amplex-Red oxidation assay. The essentials: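 Recombinant human LOXL1 expressed and purified from cDNA; 30 min preincubation with compound at 37 °C in urea/borate buffer, then Amplex Red/HRP with 10 mM putrescine; H2O2 fluorescence read every 2.5 min for 30 min at 37 °C.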

The next data set addresses T2, Lysyl oxidase homolog 2 (Homo sapiens, UniProt Q9Y4K0).
T2 sequence (Q9Y4K0 whole entry): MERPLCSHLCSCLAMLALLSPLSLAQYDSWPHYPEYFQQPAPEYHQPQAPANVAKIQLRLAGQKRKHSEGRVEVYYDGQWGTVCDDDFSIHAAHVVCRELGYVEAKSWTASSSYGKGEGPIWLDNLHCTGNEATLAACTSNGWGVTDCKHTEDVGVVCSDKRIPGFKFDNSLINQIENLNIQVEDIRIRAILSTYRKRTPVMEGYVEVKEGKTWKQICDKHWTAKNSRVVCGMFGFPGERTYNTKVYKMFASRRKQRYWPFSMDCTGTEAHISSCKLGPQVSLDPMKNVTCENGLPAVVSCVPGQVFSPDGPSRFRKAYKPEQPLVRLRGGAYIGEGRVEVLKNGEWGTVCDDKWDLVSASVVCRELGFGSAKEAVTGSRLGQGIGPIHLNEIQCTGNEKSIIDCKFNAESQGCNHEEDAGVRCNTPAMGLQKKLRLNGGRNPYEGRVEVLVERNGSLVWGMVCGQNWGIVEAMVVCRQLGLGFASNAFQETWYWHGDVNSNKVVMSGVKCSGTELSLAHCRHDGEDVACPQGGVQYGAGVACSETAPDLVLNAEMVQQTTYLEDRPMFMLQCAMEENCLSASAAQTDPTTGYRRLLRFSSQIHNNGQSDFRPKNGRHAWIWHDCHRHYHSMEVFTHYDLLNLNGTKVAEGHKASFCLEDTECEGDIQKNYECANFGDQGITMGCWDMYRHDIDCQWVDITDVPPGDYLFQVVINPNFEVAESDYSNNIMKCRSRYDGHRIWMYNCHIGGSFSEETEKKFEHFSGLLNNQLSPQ
The data set can be described thus: Time-dependent inhibition of recombinant human C-terminal His-tagged […] (1-774 residues) expressed in mouse myeloma cells assessed as apparent inhibition constant using putrescine as substrate by kitz-wilson plot analysis. A digest of the protocol: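 Recombinant human LOXL2 preincubated with inhibitor for varying times at 37 °C, then 5 mM putrescine added with 120 µM Amplex Red and 1.5 U/mL HRP. Buffer was 1.2 M urea, 50 mM sodium borate, pH 8.2. Fluorescence read every 2.5 min for 30 min. Apparent Ki and kinact derived by Kitz–Wilson analysis.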

On to `CCOC(=O)c1ccc2c(c1)c(-c1cccc(S(=O)(=O)N(C)C)c1)c(C)n2C/C(F)=C/CN.Cl`, for which the Drug metabolism entry in data set [1] was “Metabolite_Detected”. The inhibition entry with Mus musculus [2] was “Active”. Moreover, the inhibition entry in the data set on Mus musculus [3] was “Dose-dependent effect”.

Take `Cc1c(-c2cccc(S(=O)(=O)N(C)C)c2)c2cc(C(=O)O)ccc2n1C/C(F)=C/CN.Cl`: on Lysyl oxidase homolog 1, the IC50 was found to be 2.26 µM. The Ki on Lysyl oxidase homolog 2 worked out at 0.083 µM.
